According to ChEMBL document CHEMBL4715831, “Design and synthesis of 2-((1H-indol-3-yl)thio)-N-phenyl-acetamides as novel dual inhibitors of respiratory syncytial virus and influenza virus A” (Eur J Med Chem, 2020):

Key:
[1] = tested on: Respiratory syncytial virus; assay: Antiviral activity against GFP-fused wild-type RSV subgroup A Long infected in human HEp-2 cells measured 24 to 72 hrs post infection by fluorescence assay; type: functional, cell-based
In short: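 HEp-2 cells plated, then after 24 h infected with RSV-mGFP using 3-fold serially diluted inocula starting from 3 × 10^4 pfu/well. Compounds came from a 100 mM DMSO stock, diluted as indicated. RFU read at 479/517 nm at 24, 48 and 72 h post-infection, with non-infected cells as background. Mean ± SD of at least three experiments.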

[2] = Cytotoxicity against human HEp-2 cells assessed as reduction in cell viability measured after 48 hrs by MTS assay; type: cell-based
In short: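 HEp-2 cells plated; after 24 h, compound added and cells incubated 48 h. MTS (2 mg/ml) then added for 3 h at 37 °C in 5% CO2 and absorbance read at 490 nm. Untreated control set as 100%.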

[3] = tested on: Influenza A virus; assay: Antiviral activity against Influenza A virus A/WSN/33(H1N1) infected in human HEK293T cells measured after 24 hrs by Gaussia luciferase reporter gene method; type: functional, organism-based; settings: A/WSN/1933(H1N1), HEK-293T
In short: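 HEK293T cells carrying a Gaussia luciferase reporter that is activated by IAV, infected with A/WSN/33 (H1N1) for 1 h at room temperature, then cultured 24 h at 37 °C with serially diluted compound. Supernatant Gluc read with coelenterazine-h (16.7 μM in PBS) as 0.5-s photon counts. Normalized to control set as 100%; ribavirin positive control; three experiments.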

[4] = Cytotoxicity against HEK293T cells assessed as reduction in cell viability measured after 48 hrs by CCK8 assay; type: cell-based, HEK-293T; settings: human
In short: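 293T cells treated for 48 h with six compound concentrations from 12.5 to 200 μM, with DMSO-only cells as control. CCK-8 then added for 1 h at 37 °C and OD read at 450 nm. Mean ± SD of three experiments.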

[5] = Safety index, ratio of CC50 for HEK293T cells to EC50 for antiviral activity against Influenza A virus A/WSN/33(H1N1) infected in human HEK293T cells; type: toxicity, cell-based; settings: read-out: Ratio CC50/EC50
[6] = tested on: Influenza A virus; assay: Antiviral activity against Influenza A virus A/WSN/33(H1N1) infected in human HEK293T cells assessed as inhibition of viral replication at 10 uM measured after 24 hrs by Gaussia luciferase reporter gene method relative to control; type: functional; settings: A/WSN/1933(H1N1), HEK-293T
[7] = Safety index, ratio of CC50 for human HEp-2 cells to EC50 for GFP-fused wild-type RSV subgroup A long infected in human HEp-2 cells; type: toxicity, cell-based; settings: read-out: Ratio CC50/EC50
[8] = Antiviral activity against H3N2 infected in MDCK cells measured after 24 hrs by Gaussia luciferase reporter gene method; type: functional, cell-based, H3N2 subtype; settings: Influenza A virus
In short: (§1)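 MDCK cells infected with IAV A/WSN/33 (H1N1) or H3N2 for 1 h at room temperature, then cultured in fresh DMEM with serially diluted compound for 24 h at 37 °C. Gluc activity in the medium read with coelenterazine-h (16.7 μM in PBS). Normalized to control set as 100%; ribavirin positive control; mean ± SD of three experiments.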

[9] = tested on: Influenza A virus; assay: Antiviral activity against Influenza A virus A/WSN/33(H1N1) infected in MDCK cells measured after 24 hrs by Gaussia luciferase reporter gene method; type: functional, organism-based; settings: A/WSN/1933(H1N1); in short: as §1

| SMILES | EC50 [1] [µM] | CC50 at 48 h [2] [µM] | EC50 [3] [µM] | CC50 at 48 h [4] [µM] | selectivity ratio [5] | inhibition at 10 µM [6] [%] | selectivity ratio [7] | Activity [1] | EC50 [8] [µM] | EC50 [9] [µM] |
| --- | --- | --- | --- | --- | --- | --- | --- | --- | --- | --- |
| Cn1cc(S(=O)(=O)CC(=O)Nc2cc(Cl)ccc2Cl)c2ccccc21 | > 128 | > 1000 | 18 | > 100 | > 6.72 |  |  |  |  |  |
| Cn1cc([S+]([O-])CC(=O)Nc2ccc(Cl)cc2)c2ccccc21 (centres undefined) | > 128 | 61.9 | 9.93 | > 100 | > 10 |  |  |  |  |  |
| Cn1cc(SCC(=O)Nc2ccc(Cl)c(Cl)c2)c2ccccc21 | 12.5 | 30.5 | 0.64 | > 100 | > 156 | > 85 | 2.45 |  |  |  |
| CCOc1ccccc1NC(=O)CSc1c[nH]c2c(OC)cccc12 | 0.43 | 0.61 | 12.2 | > 100 | > 8.24 |  | 1.42 | Dose-dependent effect |  |  |
| COc1cccc2[nH]cc(SCC(=O)Nc3ccc(Cl)c(Cl)c3)c12 | > 128 | > 256 | 15.1 | > 100 | > 6.61 |  |  |  |  |  |
| COc1ccc2[nH]cc(SCC(=O)Nc3ccc(Cl)c(Cl)c3)c2c1 | 16.6 | 46.4 | 15.5 | 61.8 | 4.19 |  | 2.79 |  |  |  |
| O=C(CSc1c[nH]c2cccc(Cl)c12)Nc1ccc(Cl)c(Cl)c1 | 25.3 | 27.7 | 5.72 | 34.7 | 5.95 |  | 1.09 |  |  |  |
| O=C(CSc1c[nH]c2cc(Cl)ccc12)Nc1ccc(Cl)c(Cl)c1 | 14 | 27.8 | 7.36 | 67.8 | 9.16 |  | 1.99 |  |  |  |
| CCOc1ccccc1NC(=O)CSc1c[nH]c2ccc(Cl)cc12 | 18.1 | 204 | 4.19 | 37.6 | 8.97 |  | 11.3 |  |  |  |
| CCOc1ccccc1NC(=O)CSc1c[nH]c2c(Cl)cccc12 | 4.46 | 262 | 1.75 | > 100 | > 57.5 |  | 58.8 |  | 1.83 | 4.33 |
| Cn1cc(SCC(=O)Nc2ccc(Cl)cc2)c2ccccc21 | > 128 | 31.4 | 9.82 | > 100 | > 10.2 |  |  |  |  |  |
| Cn1cc(S(=O)(=O)CC(=O)Nc2cccc(Cl)c2Cl)c2ccccc21 | 19.9 | 275 | 36.3 | > 100 | > 2.75 |  | 13.8 |  |  |  |
| O=C(CSc1c[nH]c2ccc(Cl)cc12)Nc1ccc(Cl)c(Cl)c1 | 9.95 | 35.2 | 7.62 | 42.7 | 5.53 |  | 3.54 |  |  |  |
| Cn1cc(SCC(=O)Nc2ccccc2Cl)c2ccccc21 | > 128 | > 1000 | 27.9 | > 100 | > 3.59 |  |  |  |  |  |
| Cn1cc(SCC(=O)Nc2cc(Cl)ccc2Cl)c2ccccc21 | > 128 | 76.9 | 15.8 | > 100 | > 6.38 |  |  |  |  |  |
| O=C(CSc1c[nH]c2c(Cl)cccc12)Nc1ccc(Cl)c(Cl)c1 | 18.1 | 32.8 | 10.4 | 49.1 | 4.69 |  | 1.81 |  |  |  |
